MrgX1 agonist: agonists of human MrgX1 receptor, primary screen, HEK293 cells, Fluo-4 calcium flux | Mas-related G-protein coupled receptor member X1 (Homo sapiens), Q96LB2 | Fluo-4 calcium fluorescence, agonist mode; hits give high values | B-score at 10 µM | 310,000 compounds, 0.44% hits | AID 588627, 2011;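 active = calcium response B-score plate-corrected fluorescence ratio at least 3 library SD, with starting fluorescence B-score inside 5 SD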
Target sequence (Q96LB2 whole entry, looked up): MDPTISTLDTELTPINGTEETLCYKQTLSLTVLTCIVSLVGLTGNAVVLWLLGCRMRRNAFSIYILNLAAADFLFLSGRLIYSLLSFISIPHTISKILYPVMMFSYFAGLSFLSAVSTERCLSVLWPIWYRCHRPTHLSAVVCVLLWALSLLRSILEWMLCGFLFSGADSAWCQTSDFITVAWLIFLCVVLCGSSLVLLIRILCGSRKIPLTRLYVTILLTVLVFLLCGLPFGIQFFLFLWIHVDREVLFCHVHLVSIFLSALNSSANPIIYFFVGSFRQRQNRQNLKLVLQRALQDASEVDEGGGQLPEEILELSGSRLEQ
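Material: MrgX1-expressing HEK293 cells; input: 15,000 cells per well; doses: test compound given as first of three sequential additions; schedule: overnight plating before 1 h dye loading; technique: Fluo-4 NW calcium-flux fluorescence, kinetic read; evaluation: baseline-normalised fluorescence change ratio, B-scored; control set: plate-wise positive and negative controls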
MrgX1 allo act: positive allosteric modulators of MrgX1, primary screen, HEK293 cells, Fluo-4 calcium flux; 310,000 compounds, 0.63% hits; FDSS; hits give high values; AID 588675, 2011; B-score at 10 µM;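 active = plate-corrected calcium response at least 3 library SD above typical, normal starting fluorescence, not activating the receptor alone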;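 note: compound read alongside a low EC10 to EC30 dose of BAM8-22 agonist; peak minus trough fluorescence over baseline measured at the second addition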
MrgX1 antag: antagonists of human MrgX1 receptor, primary screen, HEK293 cells, Fluo-4 calcium flux | BAM8-22 antagonism; hits give low values | B-score at 10 µM | 310,000 compounds, 1.3% hits | Mas-related G-protein coupled receptor member X1 (Homo sapiens), Q96LB2;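 active = calcium-response B-score plate-corrected more than 3 library SD below zero, starting fluorescence within 5 deviations, no agonist response on first addition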;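 note: peak minus trough fluorescence over baseline after final BAM8-22 challenge near maximal dose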
RGS4 pot: RGS4 potentiators or activators, primary screen, cell-based, HEK293 M3R inducible RGS4, calcium flux | B-score at 10 µM | 310,000 compounds, 0.92% hits | carbachol calcium flux Fluo4; hits give low values;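 active = B-score of the integrated calcium signal more than 4 SD below the library mean, with starting fluorescence not abnormally high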;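 note: negative B-score means reduced calcium response which marks RGS4 activation or potentiation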
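System: HEK293 FlpIn-TREx cells, stable M3R, doxycycline-inducible RGS4. Timing: overnight RGS4 induction, 30 min dye load 37 °C, 20 min compound RT. Also added: carbachol, ECmax concentration. Measured by: Fluo4 fluorescence kinetic imaging of calcium. Evaluation: integrated calcium ratio converted to B score.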
RGS4 block: RGS4 inhibitors, primary screen, cell-based, HEK293 M3R inducible RGS4, calcium flux; Fluo-4 calcium flux; hits give high values; triggered by carbachol at its EC20; B-score at 10 µM; 310,000 compounds, 0.45% hits; AID 463165, 2010;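 active = B-score, a plate-corrected calcium signal, over three deviations above library mean, with baseline fluorescence within five deviations of library mean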;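 note: RGS4 expression induced by doxycycline in cells with stable M3 receptor; B-score is computed from the integrated fluorescence ratio over baseline after carbachol; higher B-score means a larger calcium signal and so more RGS4 inhibition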
Target sequence (P49798 whole entry, looked up): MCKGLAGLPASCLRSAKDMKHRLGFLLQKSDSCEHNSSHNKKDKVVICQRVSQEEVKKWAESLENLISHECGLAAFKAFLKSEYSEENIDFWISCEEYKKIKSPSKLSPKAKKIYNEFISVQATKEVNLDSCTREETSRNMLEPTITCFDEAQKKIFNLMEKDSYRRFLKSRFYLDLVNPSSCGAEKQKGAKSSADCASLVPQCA
MrgX1 ant reconf: MrgX1 receptor antagonists, duplicate retest, confirmation, HEK293 cells, Fluo-4 calcium flux; shares compounds with MrgX1 antag; BAM8-22 calcium flux; hits give low values; remaining BAM8-22 calcium response % of control (hits give low values), % at 10 µM; 2,300 compounds, 19% hits;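 active = remaining agonist calcium response no higher than 100% minus 3 SD of agonist-only control wells, with starting fluorescence near control levels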;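 note: agonist BAM8-22 given at a near maximal EC90 to ECmax level; peak minus minimum fluorescence divided by baseline after agonist addition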
HEK293 Ca flux: nonspecific calcium signal in parental HEK293, confirmation, counter-screen for MrgX1 antagonist project, parental HEK293 cells, Fluo-4 calcium flux; shares compounds with MrgX1 antag; Fluo-4 calcium fluorescence, FDSS; fluorescence ratio F(max-min)/F0 at 10 µM; 4,000 compounds, 2% hits;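 active = duplicate-averaged calcium fluorescence ratio at least three times the standard deviation of buffer wells, a nonspecific response in parental cells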
HEK293 Ca counter: calcium response in parental HEK293 cells, primary screen, counter-screen for MrgX1 allosteric activator project, cell-based, Fluo-4 calcium flux, duplicate | AID 624114, 2012 | 4,000 compounds, 0.4% hits | fluorescence ratio F(max-min)/F0 at 10 µM | shares compounds with MrgX1 antag | Fluo-4 fluorescence ratio; hits give high values;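 active = calcium fluorescence ratio, averaged over duplicates, at least 3 SD of the buffer-well ratio, meaning a nonspecific response in receptor-free cells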;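 note: untransfected parental HEK293 lacking MrgX1 used as counterscreen for MrgX1 allosteric activators; fluorescence change taken during the second addition on a kinetic imager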
HEK293 Ca cntr2: calcium response in parental HEK293 cells, primary screen, counter-screen for MrgX1 agonist project, cell-based, Fluo-4 calcium flux, duplicate, agonist mode; shares compounds with MrgX1 antag; Fluo-4 calcium fluorescence (FDSS); hits give high values; fluorescence ratio F(max-min)/F0 at 10 µM; 4,000 compounds, 8.7% hits;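 active = calcium fluorescence ratio at least three times the spread of buffer wells, meaning a non-specific response in parental cells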
* = called active by the depositor; i = inactive; x = no result shown. Rows were chosen to be rich in hits. Some 3.5% of all compounds tested hit in one or more screens of this group.

SMILES	MrgX1 agonist	MrgX1 allo act	MrgX1 antag	RGS4 pot	RGS4 block	MrgX1 ant reconf	HEK293 Ca flux	HEK293 Ca counter	HEK293 Ca cntr2
CCOc1ccccc1C(=O)Oc1ccc2ccc(=O)oc2c1	i	i	i	i	i	x	x	x	x
Cc1c(C(=O)N2CC[C@@H](N3CCC(O)CC3)[C@H](O)C2)[nH]c2ccc(Cl)cc12	i	i	i	i	i	x	x	x	x
CC(C)(C)NC(=S)Nc1cccc(C(F)(F)F)c1	i	i	-5.2*	i	i	i	i	i	i
CCc1ccccc1S(=O)(=O)c1c(C)cc(C)nc1Cl	i	i	-5*	i	i	i	i	i	i
Cc1cc(C)cc(NC(=O)c2cc(S(=O)(=O)N3CCCC3)cn2C)c1	i	i	-6.9*	i	i	i	i	i	i
CCN1CCN(c2nc3c(c(=O)[nH]c(=O)n3C)n2CCSc2nc3ccccc3s2)CC1	i	i	-6.3*	i	i	i	i	i	i
CC(=O)N1CCc2cc(S(=O)(=O)C(C)CC(=O)Nc3ccc(OC(F)(F)F)cc3)ccc21 (stereo not drawn)	i	i	i	i	i	x	x	x	x
CC(C)OC(=O)CSc1nc(-c2ccc(F)cc2)nc2ccc(F)cc12	i	i	-10*	i	i	i	i	i	i
OCC1CCCN(c2nc(CN3CCCCC3)nc3scc(-c4ccccc4)c23)C1 (stereo not drawn)	i	i	i	i	i	x	x	x	x
CCNC(=S)N(CCCO)Cc1cc2cc3c(cc2[nH]c1=O)OCCO3	i	i	i	i	i	x	x	x	x
Cc1ccc(S(=O)(=O)NN2C(=O)/C(=C\c3ccc(Cl)cc3)SC2=S)cc1	i	i	i	i	i	x	x	x	x
c1ccc2c(c1)Cc1cc3ccccc3nc1-2	i	i	i	i	i	x	x	x	x
COc1ccc(/C=C/C(=O)Nc2cccc(F)c2)cc1S(=O)(=O)N1CCOCC1	i	i	i	i	i	x	x	x	x
O=Cc1nc(-c2ccc(Cl)cc2)n2ccccc12	i	i	i	i	i	x	x	x	x
Cc1ccc(C(C)C)c(OCC(=O)N2CCOCC2)c1	i	i	-6*	i	i	i	i	i	i
Cc1c(-c2cccc(Cl)c2)nc2ccccc2c1C(=O)OC/C(O)=C(\C#N)c1nc2ccccc2[nH]1	i	i	i	i	i	x	x	x	x
CN1CCN(S(=O)(=O)c2cccc(C(=O)Nc3ccccc3N3CCCC3)c2)CC1	i	i	-4.6*	i	i	i	i	i	i
CCOC(=O)c1cnc2nc(C(F)(F)F)[nH]n2c1=O	i	i	-5.5*	i	i	i	i	i	i
CC(=O)N1CCN(c2nc(-c3cccs3)nc3ccccc23)CC1	i	i	-4.7*	i	i	i	i	i	i
CC(=O)c1ccccc1C(=O)N(C)C1CCCN(Cc2ccccc2F)C1 (stereo not drawn)	i	i	-4.8*	i	i	i	i	i	45*
COc1ccc(-c2nnn(CC(=O)c3ccccc3)n2)cc1OC	i	i	-4.7*	i	i	i	i	i	i
CCOc1ccc(-c2cc(C(=O)N/N=C(\C)c3cccnc3)c3ccccc3n2)c(OCC)c1	i	i	i	i	i	x	x	x	x
Cc1cccc(C(=O)Nc2cccc3c2CCCC3)c1	i	i	i	i	i	x	x	x	x
Cc1ccc(Cl)cc1NS(=O)(=O)N1CCOCC1	i	i	i	i	i	x	x	x	x
Cc1nn(C)c(C(=O)N/N=C/c2ccc(-c3ccccc3)cc2)c1Cl	i	i	-10*	i	i	i	i	i	i
SMILES	MrgX1 agonist	MrgX1 allo act	MrgX1 antag	RGS4 pot	RGS4 block	MrgX1 ant reconf	HEK293 Ca flux	HEK293 Ca counter	HEK293 Ca cntr2
CCCn1c(=O)n(C)c(=O)c2c(SC(C)C(=O)NCC3CCCO3)nc(CC(C)C)nc21 (stereo not drawn)	i	i	i	i	i	x	x	x	x
Cc1ccc(NC(=O)Nc2nnc(-c3ccncc3)s2)cc1C	i	i	-6.1*	i	i	64%*	i	i	i
Cc1ccc(NS(=O)(=O)c2cccc(C(=O)N3CCCCCC3)c2)cc1	i	i	-5.5*	i	i	i	i	i	i
Cc1onc(-c2c(Cl)cccc2Cl)c1C(=O)N1C=CC(C(F)(F)F)=NCC1	i	i	-9.2*	i	i	i	i	i	i
Nc1nnc(SCC(=O)c2ccccc2)s1	i	i	i	i	i	x	x	x	x
Cc1c(C(=O)N(C)C2CC(C)(C)NC(C)(C)C2)oc2c(F)cccc12	i	i	i	i	i	x	x	x	x
Cn1c(SCC(=O)Nc2cccc(F)c2)nc2c(c1=O)SCC2	i	i	-8.8*	i	i	i	i	i	i
O=C1CCC(=O)N1CN(C(=O)c1ccco1)c1ccccc1	i	i	-6.6*	i	i	i	i	i	i
COc1ccc2nc(-c3ccc(F)cc3)sc2c1	i	i	-4.6*	i	i	i	i	i	i
CN(C)S(=O)(=O)c1ccc(C(=O)NCC(=O)N/N=C/c2ccccc2Cl)cc1	i	i	i	i	i	x	x	x	x
